Assays:
HeLa [1] = assay: Antiproliferative activity against human HeLa cells incubated for 72 hrs by MTT assay; format: functional, cell-based
Procedure, shortened: (§1)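 Cells seeded at 5000 per well on day 0. Test agents added in five 10-fold dilutions (0.01–100 μM) for a further 72 h, with DMSO ≤0.1% as solvent control. Growth was read by MTT and absorbance converted to percentage growth against untreated cells on the same plate. IC50 came from linear regression on dose–response curves. Quadruplicate points, three independent experiments.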

SW-620 = assay: Antiproliferative activity against human SW620 cells incubated for 72 hrs by MTT assay; format: functional, cell-based; procedure, shortened: as §1
[2] = Antiproliferative activity against mouse L1210/0 cells incubated for 72 hrs by MTT assay; format: functional, cell-based; procedure, shortened: as §1
[3] = Antiproliferative activity against human CEM/0 cells incubated for 72 hrs by MTT assay; format: functional, cell-based, CCRF-CEM; procedure, shortened: as §1
[4] = Antiproliferative activity against human MIAPaCa2 cells incubated for 72 hrs by MTT assay; format: functional, cell-based, MIA PaCa-2; procedure, shortened: as §1
HepG2 = assay: Antiproliferative activity against human HepG2 cells incubated for 72 hrs by MTT assay; format: functional, cell-based; procedure, shortened: as §1
Human alphaherpesvirus 3 [5] = assay: Antiviral activity against Varicella zoster virus Oka expressed in HEL cells assessed as reduction in plaque formation incubated for 5 days; format: functional, organism-based; settings: Human alphaherpesvirus 3, Oka, 120 h
Procedure, shortened: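 Confluent HEL cells were inoculated at 20 PFU per well of VZV. Residual virus was removed after 2 h, then compound dilutions were added in duplicate. EC50 is the concentration reducing plaque formation by 50% versus untreated controls after 5 days.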

Human alphaherpesvirus 3 [6] = assay: Antiviral activity against thymidine kinase deficient Varicella zoster virus 07-1 expressed in HEL cells assessed as reduction in plaque formation incubated for 5 days; format: functional, organism-based; settings: Human alphaherpesvirus 3, 07-1, HEL, 120 h
Procedure, shortened: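 Confluent HEL cells in 96-well plates inoculated with TK-deficient VZV strain 07-1 at 20 PFU per well; residual virus removed after 2 h, then varying compound concentrations added in duplicate. EC50 = concentration reducing viral plaque formation by 50% versus untreated controls after 5 days.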

[7] = Cytotoxicity against African green monkey Vero cells assessed as alteration in cell morphology by microscopy; format: cell-based; settings: chlorocebus sabaeus
Procedure, shortened: (§2)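 MCC is the compound concentration causing a microscopically visible alteration of cell morphology in the cultures used for the antiviral assays.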

Human respirovirus 3 = assay: Antiviral activity against Parainfluenza virus 3 expressed in African green monkey Vero cells assessed as reduction in cytopathogenicity; format: functional, organism-based; settings: Human respirovirus 3, Vero
Procedure, shortened: (§3)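 Confluent Vero monolayers were inoculated with 100 CCID50 of virus in the presence of 5-fold serial compound dilutions. Cytopathicity was scored once it was complete in untreated infected controls. EC50 is the concentration giving 50% reduction of virus-induced cytopathogenicity.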

[8] = tested on: Mammalian orthoreovirus 1; assay: Antiviral activity against Reovirus 1 expressed in African green monkey Vero cells assessed as reduction in cytopathogenicity; format: functional, cell-based; settings: Mammalian orthoreovirus 1, Vero; procedure, shortened: as §3
Sindbis virus = assay: Antiviral activity against Sindbis virus expressed in African green monkey Vero cells assessed as reduction in cytopathogenicity; format: functional, organism-based; procedure, shortened: as §3
Coxsackievirus B4 = assay: Antiviral activity against Coxsackievirus B4 expressed in African green monkey Vero cells assessed as reduction in cytopathogenicity; format: functional, organism-based; settings: Enterovirus B; procedure, shortened: as §3
Punta Toro virus = assay: Antiviral activity against Punta Toro virus expressed in African green monkey Vero cells assessed as reduction in cytopathogenicity; format: functional, organism-based; procedure, shortened: as §3
[9] = Cytotoxicity against human HEL cells assessed as alteration in cell morphology incubated for 3 days by microscopy; format: cell-based; procedure, shortened: as §2
HEL = assay: Cytotoxicity against human HEL cells assessed as cell growth reduction incubated for 3 days; format: cell-based; settings: 72 h
Procedure, shortened: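 HEL cells were seeded at 5 × 10^3 per well and allowed to proliferate for 24 h before compound-containing medium was added. After 3 days at 37 °C, cells were counted with a Coulter counter. CC50 (50% reduction of proliferation versus untreated controls) was estimated from graphic plots.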

Human betaherpesvirus 5 [10] = assay: Antiviral activity against Human cytomegalovirus AD169 expressed in HEL cells assessed as reduction in plaque formation incubated for 7 days by Giemsa stain based microscopy; format: functional, organism-based; settings: Human betaherpesvirus 5, AD169, HEL, 168 h
Procedure, shortened: (§4)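 Confluent HEL fibroblasts were infected at 100 PFU per well. After 2 h, residual virus was removed and compound-containing medium added, in duplicate. After 7 days at 37 °C, cells were ethanol-fixed, Giemsa-stained and examined microscopically. EC50 was read from graphic plots of % cytopathogenicity versus concentration.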

Human betaherpesvirus 5 [11] = assay: Antiviral activity against Human cytomegalovirus Davis expressed in HEL cells assessed as reduction in plaque formation incubated for 7 days by Giemsa stain based microscopy; format: functional, organism-based; settings: Human betaherpesvirus 5, Davis, 168 h; procedure, shortened: as §4
HeLa [12] = assay: Cytotoxicity against human HeLa cells assessed as cell growth reduction incubated for 3 days; format: cell-based; settings: 72 h
[13] = Cytotoxicity against CRFK cells assessed as cell growth reduction incubated for 3 days; format: cell-based, Felis catus; settings: cat, 72 h
CFPAC-1 = assay: Antiproliferative activity against human CFPAC-1 cells incubated for 72 hrs by MTT assay; format: functional, cell-based; settings: CFPAC-1, 72 h; procedure, shortened: as §1

SMILES	IC50 (HeLa [1]; Homo sapiens, HeLa, 72 h) [µM]	IC50 (SW-620; Homo sapiens, SW-620, 72 h) [µM]	IC50 ([2]; Mus musculus, L1210/0, 72 h) [µM]	IC50 ([3]; Homo sapiens, CCRF-CEM, 72 h) [µM]	IC50 ([4]; Homo sapiens, MIA PaCa-2, 72 h) [µM]	IC50 (HepG2; Homo sapiens, HepG2, 72 h) [µM]	further results
O=C1O/C(=C\Cn2cnc3ccn(C/C=C4\OC(=O)C(OCc5ccccc5)=C4OCc4ccccc4)c3c2=O)C(OCc2ccccc2)=C1OCc1ccccc1	5.6	47.2	4.5	19	26.2	> 100	EC50 (Human alphaherpesvirus 3 [5]): 13.8 µM; EC50 (Human alphaherpesvirus 3 [6]): 7.6 µM; MCC [7]: ≥ 20 µM; EC50 (Human respirovirus 3): > 20 µM; EC50 [8]: > 20 µM; EC50 (Sindbis virus): > 20 µM; EC50 (Coxsackievirus B4): > 20 µM; EC50 (Punta Toro virus): 6.7 µM
COc1nc(OC)c2c(ccn2CCC2(O)NC(=O)C(OCc3ccccc3)=C2OCc2ccccc2)n1 (stereo not given)				87		> 100	
O=C1O/C(=C\Cn2cnc3c(F)nc(F)c(Cl)c32)C(OCc2ccccc2)=C1OCc1ccccc1	> 100	55			78	> 100	MCC at 72 h [9]: > 100 µM; CC50 (HEL): ≥ 100 µM; EC50 (Human betaherpesvirus 5 [10]): 44.7 µM; EC50 (Human betaherpesvirus 5 [11]): 44.7 µM; MCC [7]: ≥ 20 µM; EC50 (Human respirovirus 3): > 20 µM; EC50 [8]: > 20 µM; EC50 (Sindbis virus): > 20 µM; EC50 (Coxsackievirus B4): 14.5 µM; EC50 (Punta Toro virus): 12 µM; Activity (HeLa [12]): Non-toxic
O=C1NC(O)(CCn2cnc3ccnc(Cl)c32)C(OCc2ccccc2)=C1OCc1ccccc1 (stereo not given)	21	> 100			60	> 100	
O=C1NC(O)(CCn2cnc3cncc(Br)c32)C(OCc2ccccc2)=C1OCc1ccccc1 (stereo not given)	77	> 100	50	25	48.7	66.5	
Nc1nc(F)c(Cl)c2c1ncn2CCC1(O)NC(=O)C(OCc2ccccc2)=C1OCc1ccccc1 (stereo not given)	39	59			> 100	> 100	
O=C1NC(O)(/C=C\n2cc(I)c3c(Cl)ncnc32)C(OCc2ccccc2)=C1OCc1ccccc1 (stereo not given)	> 250	46.9	> 250	> 250	22.6	32.4	
O=C1O/C(=C\Cn2cnc3cc[nH]c3c2=O)C(OCc2ccccc2)=C1OCc1ccccc1	27	> 100	28	16	> 100	> 100	
O=C1NC(O)(CCn2cnc3cc[nH]c3c2=O)C(OCc2ccccc2)=C1OCc1ccccc1 (stereo not given)	92	90.7	107	87	36.6	> 100	
O=C1O/C(=C\Cn2cnc3cncc(Br)c32)C(OCc2ccccc2)=C1OCc1ccccc1 (mixture of isomers)	15	32.9	6.8	5.7	22.6	46.9	
COc1nc(OC)c2c(ccn2C/C=C2\OC(=O)C(OCc3ccccc3)=C2OCc2ccccc2)n1 (mixture of isomers)	12	47.1	4.7	4.1	33.9	> 100	MCC at 72 h [9]: ≥ 20 µM; CC50 (HEL): 36.6 µM; EC50 (Human betaherpesvirus 5 [10]): 4.99 µM; EC50 (Human betaherpesvirus 5 [11]): 1.99 µM
O=C1O/C(=C\Cn2cnc3c(Cl)c(F)nc(F)c32)C(OCc2ccccc2)=C1OCc1ccccc1 (mixture of isomers)	> 100	50			> 100	> 100	MCC at 72 h [9]: ≥ 100 µM; CC50 (HEL): > 100 µM; EC50 (Human betaherpesvirus 5 [10]): 8.94 µM; EC50 (Human betaherpesvirus 5 [11]): 8.94 µM; MCC [7]: 20 µM; EC50 (Human respirovirus 3): > 20 µM; EC50 [8]: > 20 µM; EC50 (Sindbis virus): > 20 µM; EC50 (Coxsackievirus B4): > 20 µM; EC50 (Punta Toro virus): 12 µM; Activity [13]: Non-toxic; Activity (HeLa [12]): Non-toxic
O=C1O/C(=C\Cn2cnc3ccnc(Cl)c32)C(OCc2ccccc2)=C1OCc1ccccc1 (mixture of isomers)	> 100	> 100			> 100	> 100	
O=C1O/C(=C\Cn2cnc3c(Cl)c(F)nc(F)c32)C(O)=C1O (mixture of isomers)	> 100	> 100			> 100	> 100	
O=C1O/C(=C\Cn2cnc3ncc(Br)c-3c2)C(OCc2ccccc2)=C1OCc1ccccc1 (mixture of isomers)	17	> 100	15	12	> 100	> 100	IC50 (CFPAC-1): > 100 µM
O=C1O/C(=C\Cn2cc(I)c3c(Cl)ncnc32)C(OCc2ccccc2)=C1OCc1ccccc1 (mixture of isomers)	65	> 100	128	> 250	33.3	> 100	
O=C1NC(O)(CCn2cnc3ccn(CCC4(O)NC(=O)C(OCc5ccccc5)=C4OCc4ccccc4)c3c2=O)C(OCc2ccccc2)=C1OCc1ccccc1 (stereo in doubt; 18)	17		4.4		5.7	> 100	IC50 (SW-620; sw-620): 69.9 µM; IC50 ([3]; ccrf-cem): 15 µM
O=C1NC(O)(CCn2cnc3ccn(CCC4(O)NC(=O)C(OCc5ccccc5)=C4OCc4ccccc4)c3c2=O)C(OCc2ccccc2)=C1OCc1ccccc1 (stereo in doubt; 19)							IC50 (HeLa [1]; hela): 18 µM; IC50 (SW-620; sw-620): 30.5 µM; IC50 ([2]; l1210/0): 7.6 µM; IC50 ([3]; ccrf-cem): 4.9 µM; IC50 ([4]; mia paca-2): 4.4 µM; IC50 (HepG2; hepg2): 52 µM
Nc1ncnc2c1ncn2C[C@H](O)CO [(S)-DHPA]							MCC [7]: > 250 µM; EC50 (Human respirovirus 3): > 250 µM; EC50 [8]: > 250 µM; EC50 (Sindbis virus): > 250 µM; EC50 (Coxsackievirus B4): > 250 µM; EC50 (Punta Toro virus): > 250 µM
Nc1ccn(C[C@@H](CO)OCP(=O)(O)O)c(=O)n1 [CIDOFOVIR]							MCC at 72 h [9]: > 300 µM; CC50 (HEL): 153 µM; EC50 (Human betaherpesvirus 5 [10]): 0.61 µM; EC50 (Human betaherpesvirus 5 [11]): 0.51 µM
O=c1[nH]cc(F)c(=O)[nH]1 [FLUOROURACIL]	66.5	0.79				55.2	
Nc1nc(O)c2ncn(COC(CO)CO)c2n1 [GANCICLOVIR]							MCC at 72 h [9]: > 350 µM; CC50 (HEL): 328 µM; EC50 (Human betaherpesvirus 5 [10]): 6.12 µM; EC50 (Human betaherpesvirus 5 [11]): 4.72 µM
NC(=O)c1ncn([C@@H]2O[C@H](CO)[C@@H](O)[C@H]2O)n1 [RIBAVIRIN]							MCC [7]: > 250 µM; EC50 (Human respirovirus 3): 73.5 µM; EC50 [8]: > 250 µM; EC50 (Sindbis virus): > 250 µM; EC50 (Coxsackievirus B4): > 250 µM

— ChEMBL document CHEMBL3627667, “Novel halogenated 3-deazapurine, 7-deazapurine and alkylated 9-deazapurine derivatives of L-ascorbic or imino-L-ascorbic acid: Synthesis, antitumour and antiviral activity evaluations” (Eur J Med Chem, 2015)
